Reference: paper PMC4361481 (Journal of Biomolecular Screening, 2015)

Legend:
[1] = tested on: H3K27me3; conditions: mutant EZH2-bearing lymphoma cells; cited from earlier work
[2] = tested on: H3K27me3; assay: H3K27me3 HCA assay, MDA-MB-231 cells, 384-well format; type: cell-based; conditions: MDA-MB-231, 3 days
Method in brief: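 MDA-MB-231 cells were plated in 384-well plates 24 h before compound, diluted in medium from a 10 mM DMSO stock (final DMSO ≤0.6%). Treatment was 3 µM over a time course or a concentration series for 3 days, at 37 °C, 5% CO2. H3K27me3 immunofluorescence used PFA fixation and Triton permeabilization, primary antibody 16 h at 4 °C, plus Hoechst. Confocal imaging averaged about 1500–2000 nuclei; triplicates, % of DMSO control.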

[3] = tested on: MDA-MB-231 cells; assay: Number of analyzed nuclei; type: cell-based; conditions: MDA-MB-231, 3 days, maximal effect, concentration not given
Method in brief: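 Proliferation was read from the same 3-day high-content assay in 384-well plates at 37 °C, 5% CO2. Nuclei were counted in the Hoechst (4 µg/mL) DNA channel. Segmentation used a gray-level threshold and minimum/maximum nuclear diameter set on DMSO-treated controls, which excluded debris. Total nuclei per well served as cell number and were expressed as % of DMSO control, in triplicate.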

| Structure (SMILES) | time at which loss of H3K27me3 was apparent [1] [h] | time required for full effects on H3K27me3 [1] | global H3K27me3 level at maximum reduction, % of DMSO control [2] [%] | cell number, % of DMSO control [3] [%] |
| --- | --- | --- | --- | --- |
| Cc1cc(C)c(CNC(=O)c2cc(-c3ccc(CN4CCOCC4)cc3)cc3c2cnn3C2CCCC2)c(=O)[nH]1 [EPZ005687] | 24 | up to 5 days | – | – |
| Nc1nccc2c1ncn2C1C=C(CO)C(O)C1O (stereo not shown) [DZNep, 3-deazaneplanocin A] | – | – | 65 | 45 |
